Sampled rows, rich in hits. Any-hit rate of the full collection: about 3%.
Granule exo inh: LAMP-1 surface exposure blockers, TALL-104 cells – cell-based, flow cytometry, MLPCN library, primary screen. 360,000 tested, 0.66% active. AID 651702, 2012. TALL-104 LAMP-1 surface exposure; cells stimulated with thapsigargin and PMA. inhibition, % at 10 µM;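 active = inhibition above about 55%, limit read from the data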
MIN6 prolif: inducers of MIN6 beta-cell proliferation, primary screen, ATP luminescence, uHTS. MIN6 cells proliferation, ATPlite luminescence, 48 h; cells starved in 0.2% serum; 100% = growth in 10% serum. AID 2380, 2010. proliferation, % at 10 µM. 330,000 tested, 0.29% active;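 active = compounds whose signal lies at least 3.5 SD above the mean of all wells on their plate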;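 also: 0% = DMSO-treated cells in low-serum medium and 100% = 10% serum control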
UBC13 inh: UBC13 polyubiquitin chain formation inhibitors, primary screen, biochemical, TR-FRET, uHTS; inhibition, % at 20 µM; 330,000 tested, 0.47% active; in the data active = inhibition above about 45%, passing the limit was not always enough
Target sequence (P61088 whole entry, looked up): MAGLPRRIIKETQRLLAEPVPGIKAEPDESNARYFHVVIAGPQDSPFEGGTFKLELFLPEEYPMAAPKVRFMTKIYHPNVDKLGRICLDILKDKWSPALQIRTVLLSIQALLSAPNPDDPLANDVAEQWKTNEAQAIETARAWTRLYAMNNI
hiPSC survival: enhancers of single-cell hiPSC survival, primary screen, ATPlite luminescence. 100% = ROCK inhibitor wells, 0% = DMSO. survival enhancement, % at 20 µM. 360,000 tested, 0.044% active. AID 602274, 2012; in the data active = survival enhancement above about 18%;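 also: cells exposed to compounds for 16 hours before the ATP read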
Apaf-1 inh: inhibitors of human Apaf-1 apoptosome, primary screen, biochemical, DEVD-Rh110 fluorescence, uHTS. inhibition, % at 20 µM. Apoptotic protease-activating factor 1 (Homo sapiens), O14727. reconstituted apoptosome caspase-3 activity. 330,000 tested, 0.71% active; active = inhibition of at least 40% at 20 µM;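 also: plate controls were DMSO wells for no effect and DEVD-CHO caspase inhibitor wells for full effect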
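Assay system: Apoptosome proteins | Medium: pH 7.5 Hepes buffer with CHAPS, BSA, DTT | Also added: Cytochrome c and DEVD-Rh110 substrate | Times: 30 min plus 50 min, RT | Detection: Rhodamine 110 fluorescence at Ex 480/Em 540 nm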
MPTP inh: mitochondrial permeability transition pore inhibitors, primary screen, biochemical, isolated mouse mitochondria, absorbance; Ca2+ swelling absorbance, 30 min; inhibition, % at 10 µM; 360,000 tested, 1.4% active;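 active = inhibition of 50% or more, scaled per plate between neutral and stimulator controls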;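 also: 0% = DMSO wells given calcium and 100% = 1 mM EGTA wells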
Rh123 counter: fluorescence retest of MPTP screen hits in isolated mitochondria, single concentration | shares compounds with MPTP inh | membrane potential, Rhodamine 123 fluorescence | 5,000 tested, 78% active | inhibition, % at 10 µM; in the data active = inhibition above about 22%;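 also: 0% = DMSO vehicle and 100% = positive control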
MPTP abs DR: mitochondrial permeability transition pore inhibitors, dose response, biochemical, absorbance, uHTS hits. shares compounds with MPTP inh. isolated mitochondria swelling. IC50, µM. 780 tested, 58% active. AID 651561, 2012; in the data active = IC50 below about 20 µM
MPTP counter DR: fluorescent counter-screen in isolated mitochondria, dose response, counter-screen for MPTP inhibitor project, biochemical, fluorescence, uHTS hits. shares compounds with MPTP inh. isolated mitochondria counterscreen, fluorescence read-out. IC50, µM. 780 tested, 49% active. AID 651564, 2012; in the data active = IC50 below about 80 µM
Starred values were filed as active, the others as inactive; x = not tested or not shown; + = active, no number.

SMILES	Granule exo inh	MIN6 prolif	UBC13 inh	hiPSC survival	Apaf-1 inh	MPTP inh	Rh123 counter	others
O=C(Nc1ccccc1)Nc1ccc2snnc2c1	-4.5	-1.0	5.8	-3.2	-2.5	100.9*	92.2*
CCOC(=O)c1[nH]c(C)c(/C(O)=C2\C(=O)C(=O)N(CCN3CCOCC3)C2c2cccs2)c1C (stereo not drawn)	0.5	0.4	-2.1	1.8	-5.7	+	1.0
COC(C/C=C\[C@H](O)[C@@H](C)OCc1ccccc1)OC	-6.3	0.3	3.9	-3.5	-4.6	-1.1	x
CN(CC(=O)Nc1cc([N+](=O)[O-])ccc1Cl)Cc1ccc(Br)cc1	9.1	0.0	16.3	-0.5	17.5	0.7	x
CN1CCN(c2nc(-c3ccccc3)c3cc(Cl)ccc3n2)CC1	1.7	-3.5	27.4	-1.3	12.2	62.8*	-5.9	MPTP abs DR=17*;MPTP counter DR=76.8*
CC1(C(=O)Nc2ccc3c(c2)OCO3)CCN1C(=O)CCC1CCCC1 (stereo not drawn)	-6.0	x	x	7.1	x	0.0	x
Cc1cc(OCC(=O)Nc2ccncc2)c(C)cc1Br	3.7	-6.1	-12.4	5.5	11.8	97.8*	84.0*
O=c1ccc(=O)n(CCc2ccccn2)[nH]1	0.1	x	x	5.9	x	-1.0	x
COc1cc(C(=O)OCC(=O)NC(N)=O)cc(CN2C(=O)c3ccccc3C2=O)c1OC	6.2	-2.8	0.4	-0.5	6.7	0.4	x
CCCCOCCCNc1ncnc2c1[nH]c1ccccc12	-0.5	-5.6	12.4	-4.4	-1.6	92.5*	92.7*
O=S(=O)(c1ccc(Br)cc1)c1nc(-c2ccco2)oc1NCCCn1ccnc1	16.4	-4.3	3.2	-0.4	24.4	-0.4	x
Cc1ccc(NC(=O)Nc2nnc(-c3ccncc3)s2)cc1C	21.1	-6.1	-17.9	0.6	12.5	86.6*	78.8*
Cc1nc2ccccc2c2oc(C(=O)N3CCN(C4CCCCC4)CC3)cc12	0.4	-6.3	10.0	-3.4	6.9	1.1	x
N#CC(c1cccc(Cl)c1)c1ccc2c(C(F)(F)F)cc(C(F)(F)F)nc2n1 (stereo not drawn)	0.7	-4.1	-61.9	0.6	15.6	114.2*	89.5*
COc1ncnc2c1ncn2CCCN(C)CCc1ccccn1	-3.6	x	x	-1.9	x	0.0	x
CSc1cccc(NC(=O)NCc2cccc(CNC(=O)Nc3cccc(SC)c3)c2)c1	-0.4	-4.8	-8.4	-0.3	-5.0	68.1*	63.0*
Cc1ccc(S(=O)(=O)NC2=NCN(CCOC(=O)c3ccccc3)CN2)cc1	-2.2	1.5	19.0	-0.8	-17.4	-2.7	x
Cc1cccc(NC2=C/C(=N/S(=O)(=O)c3cccs3)c3ccccc3C2=O)c1	36.4	x	x	-3.4	x	6.8	x
O=c1[nH]cnc2c1sc1nc(C(F)F)cc(-c3ccccc3)c12	5.4	-5.3	25.7	-0.1	-17.4	3.4	x
Cc1cc(C(=O)NC2CCCc3c2cnn3-c2cccc(C)c2C)n(C)n1 (stereo not drawn)	15.9	-7.3	-5.7	0.1	-7.2	90.4*	107.9*
O=C(Cn1ncc2c([nH]c3ccccc32)c1=O)Nc1ccc(CN2CCCCC2)cc1	-9.1	-6.8	10.0	-0.5	17.1	-1.1	x
Cc1cc(-n2c(C)cc(C(=O)CSc3[nH]c(=O)cc(C(F)(F)F)c3C#N)c2C)no1	5.0	-7.7	1.0	1.5	-3.8	56.9*	72.2*
COc1ccc(-c2cc3c(=O)n(CC(=O)NCCCN4CCN(Cc5ccccc5)CC4)ncn3n2)cc1	3.9	-7.9	4.7	-0.7	25.3	91.0*	51.3*
CCCn1c(SCC(=O)NC2CCC(C)CC2)n[nH]c1=O (stereo not drawn)	-12.4	-3.4	5.2	-2.4	2.7	-2.4	x

Screening results from PubChem BioAssay.
